ChEMBL document CHEMBL3102739, “Synthesis and antiproliferative activity of conformationally restricted 1,2,3-triazole analogues of combretastatins in the sea urchin embryo model and against human cancer cell lines” (Bioorg Med Chem, 2014)

Columns and labels:
[1] = tested on: Paracentrotus lividus; test: Antimitotic activity against sea urchin embryo free-swimming blastula model assessed as embryo spinning compound treated at 8 to 10 hrs post-fertilization measured after 0.25 to 20 hrs; format: functional, Blastula stage
[2] = tested on: Paracentrotus lividus; test: Antimitotic activity against sea urchin embryo model assessed as cleavage alteration of fertilized egg compound treated at 8 to 20 mins post-fertilization and 45 to 55 mins prior to first mitotic cycle completion measured 2.5 to 5.5 hrs post-fertilization; format: functional
How it was run: (§1)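 Fertilized eggs are exposed 8–20 min after fertilization to 2-fold decreasing concentrations. Stocks are 10 mM in DMSO, then diluted 10-fold in 95% EtOH; final DMSO is at most 0.05% and EtOH at most 1%. Embryos are kept as a monolayer, up to 2000 embryos/mL, in filtered seawater at room temperature. The value is the threshold concentration giving cleavage alteration, embryo death before hatching or full mitotic arrest. Duplicates were run.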

[3] = tested on: Paracentrotus lividus; test: Antimitotic activity against sea urchin embryo model assessed as cleavage arrest of fertilized egg compound treated at 8 to 20 mins post-fertilization and 45 to 55 mins prior to first mitotic cycle completion measured 2.5 to 5.5 hrs post-fertilization; format: functional; how it was run: as §1
[4] = Growth inhibition of human UO31 cells after 48 hrs by SRB assay; format: functional; conditions: UO-31, 48 h
[5] = tested on: SN12C; test: Growth inhibition of human SN12C cells after 48 hrs by SRB assay; format: functional
[6] = tested on: SR; test: Growth inhibition of human SR cells after 48 hrs by SRB assay; format: functional
[7] = tested on: NCI-H226; test: Growth inhibition of human NCI-H226 cells after 48 hrs by SRB assay; format: functional; conditions: NCI-H226, 48 h
[8] = tested on: SW-620; test: Growth inhibition of human SW620 cells after 48 hrs by SRB assay; format: functional; conditions: SW-620, 48 h
[9] = tested on: ACHN; test: Growth inhibition of human ACHN cells after 48 hrs by SRB assay; format: functional
[10] = tested on: MDA-MB-231; test: Growth inhibition of human MDA-MB-231 cells after 48 hrs by SRB assay; format: functional; conditions: MDA-MB-231, 48 h
[11] = Growth inhibition of human OVCAR5 cells after 48 hrs by SRB assay; format: functional; conditions: OVCAR-5, 48 h
[12] = tested on: CAKI-1; test: Growth inhibition of human CAKI-1 cells after 48 hrs by SRB assay; format: functional; conditions: CAKI-1, 48 h
[13] = tested on: HOP-62; test: Growth inhibition of human HOP62 cells after 48 hrs by SRB assay; format: functional; conditions: HOP-62, 48 h
[14] = tested on: KM12; test: Growth inhibition of human KM12 cells after 48 hrs by SRB assay; format: functional; conditions: KM12, 48 h
[15] = tested on: SK-MEL-28; test: Growth inhibition of human SK-MEL-28 cells after 48 hrs by SRB assay; format: functional; conditions: SK-MEL-28, 48 h
[16] = tested on: 786-0; test: Growth inhibition of human 786-0 cells after 48 hrs by SRB assay; format: functional; conditions: 786-0, 48 h
[17] = tested on: SNB-75; test: Growth inhibition of human SNB75 cells after 48 hrs by SRB assay; format: functional; conditions: SNB-75, 48 h
[18] = tested on: CCRF-CEM; test: Growth inhibition of human CCRF-CEM cells after 48 hrs by SRB assay; format: functional
[19] = tested on: MCF7; test: Growth inhibition of human MCF7 cells after 48 hrs by SRB assay; format: functional; conditions: MCF7, 48 h
[20] = tested on: OVCAR-3; test: Growth inhibition of human OVCAR3 cells after 48 hrs by SRB assay; format: functional; conditions: OVCAR-3, 48 h
[21] = tested on: BT-549; test: Growth inhibition of human BT549 cells after 48 hrs by SRB assay; format: functional; conditions: BT-549, 48 h
[22] = tested on: A498; test: Growth inhibition of human A498 cells after 48 hrs by SRB assay; format: functional; conditions: A498, 48 h
[23] = tested on: HT-29; test: Growth inhibition of human HT-29 cells after 48 hrs by SRB assay; format: functional; conditions: HT-29, 48 h
[24] = tested on: HCT-15; test: Growth inhibition of human HCT15 cells after 48 hrs by SRB assay; format: functional; conditions: HCT-15, 48 h
[25] = tested on: K562; test: Growth inhibition of human K562 cells after 48 hrs by SRB assay; format: functional; conditions: K562, 48 h
[26] = Growth inhibition of human RXF393 cells after 48 hrs by SRB assay; format: functional; conditions: RXF 393, 48 h
[27] = tested on: DU-145; test: Growth inhibition of human DU145 cells after 48 hrs by SRB assay; format: functional; conditions: DU-145, 48 h
[28] = tested on: A549; test: Growth inhibition of human A549 cells after 48 hrs by SRB assay; format: functional; conditions: A549, 48 h
[29] = tested on: COLO 205; test: Growth inhibition of human COLO205 cells after 48 hrs by SRB assay; format: functional; conditions: COLO 205, 48 h
[30] = tested on: HL-60(TB); test: Growth inhibition of human HL-60(TB) cells after 48 hrs by SRB assay; format: functional; conditions: HL-60, 48 h
[31] = tested on: OVCAR-8; test: Growth inhibition of human OVCAR8 cells after 48 hrs by SRB assay; format: functional; conditions: OVCAR-8, 48 h
[32] = tested on: SF-295; test: Growth inhibition of human SF295 cells after 48 hrs by SRB assay; format: functional; conditions: SF-295, 48 h
[33] = tested on: SNB-19; test: Growth inhibition of human SNB19 cells after 48 hrs by SRB assay; format: functional; conditions: SNB-19, 48 h
[34] = tested on: HCT-116; test: Growth inhibition of human HCT116 cells after 48 hrs by SRB assay; format: functional; conditions: HCT-116, 48 h
[35] = tested on: NCI-H460; test: Growth inhibition of human NCI-H460 cells after 48 hrs by SRB assay; format: functional; conditions: NCI-H460, 48 h
[36] = tested on: RPMI-8226; test: Growth inhibition of human RPMI8226 cells after 48 hrs by SRB assay; format: functional; conditions: RPMI-8226, 48 h
[37] = Growth inhibition of human OVCAR4 cells after 48 hrs by SRB assay; format: functional; conditions: OVCAR-4, 48 h
[38] = Growth inhibition of human Hs578T cells after 48 hrs by SRB assay; format: functional; conditions: Hs-578T
[39] = tested on: M14; test: Growth inhibition of human M14 cells after 48 hrs by SRB assay; format: functional; conditions: M14, 48 h
[40] = Growth inhibition of human UACC257 cells after 48 hrs by SRB assay; format: functional; conditions: UACC-257, 48 h
[41] = tested on: NCI-H522; test: Growth inhibition of human NCI-H522 cells after 48 hrs by SRB assay; format: functional; conditions: NCI-H522, 48 h
[42] = tested on: MOLT-4; test: Growth inhibition of human MOLT4 cells after 48 hrs by SRB assay; format: functional; conditions: MOLT-4, 48 h
[43] = tested on: NCI-H322M; test: Growth inhibition of human NCI-H322M cells after 48 hrs by SRB assay; format: functional
[44] = tested on: MDA-MB-435; test: Growth inhibition of human MDA-MB-435 cells after 48 hrs by SRB assay; format: functional; conditions: MDA-MB-435, 48 h
[45] = Growth inhibition of human NCI-ADR-RES cells after 48 hrs by SRB assay; format: functional
[46] = tested on: SK-OV-3; test: Growth inhibition of human SKOV3 cells after 48 hrs by SRB assay; format: functional; conditions: SK-OV-3, 48 h
[47] = tested on: PC-3; test: Growth inhibition of human PC3 cells after 48 hrs by SRB assay; format: functional; conditions: PC-3, 48 h
[48] = tested on: SK-MEL-5; test: Growth inhibition of human SK-MEL-5 cells after 48 hrs by SRB assay; format: functional; conditions: SK-MEL-5, 48 h
[49] = tested on: UACC-62; test: Growth inhibition of human UACC62 cells after 48 hrs by SRB assay; format: functional; conditions: UACC-62, 48 h
[50] = tested on: SF-268; test: Growth inhibition of human SF268 cells after 48 hrs by SRB assay; format: functional; conditions: SF-268, 48 h
[51] = Growth inhibition of human SF539 cells after 48 hrs by SRB assay; format: functional; conditions: SF-539, 48 h
[52] = tested on: IGROV-1; test: Growth inhibition of human IGROV1 cells after 48 hrs by SRB assay; format: functional; conditions: IGROV-1, 48 h
[53] = Growth inhibition of human HCC2998 cells after 48 hrs by SRB assay; format: functional; conditions: HCC 2998, 48 h
[54] = tested on: MDA-MB-468; test: Growth inhibition of human MDA-MB-468 cells after 48 hrs by SRB assay; format: functional; conditions: MDA-MB-468, 48 h
[55] = Growth inhibition of human NCI60 cells at 10 uM after 48 hrs by SRB assay; format: functional; conditions: NCI60, 48 h, values are per cent of control

With `COc1ccc(-c2c(N)nnn2-c2cc(OC)c(OC)c(OC)c2)cc1` the EC [1] was greater than 5 µM, the EC [2] was 0.1 µM and the EC [3] was greater than 4 µM.
For `COc1ccc(-c2cnnn2-c2cc(OC)c3c(c2)OCO3)cc1`, the GI50 [4] was 692 nM, the GI50 [5] was 486 nM and the GI50 [6] was 41 nM. The GI50 [7] was 4670 nM, the GI50 [8] was 56 nM and the GI50 [9] was 607 nM. It also gave a GI50 [10] of 135 nM, an EC [1] of 0.5 µM and a GI50 [11] of 374 nM. The GI50 [12] was 98 nM, the GI50 [13] was 125 nM and the GI50 [14] was 60 nM. The GI50 [15] was 725 nM, the GI50 [16] was 363 nM and the GI50 [17] was 119 nM. For the same molecule, the GI50 [18] was 132 nM, the GI50 [19] was 47 nM and the GI50 [20] was 53 nM. For the same molecule, the GI50 [21] was 160 nM, the GI50 [22] was 49 nM and the EC [2] was 0.01 µM. For the same molecule, the GI50 [23] was 40 nM, the GI50 [24] was 45 nM and the GI50 [25] was 41 nM. For the same molecule, the GI50 [26] was 157 nM, the GI50 [27] was 232 nM and the GI50 [28] was 88 nM. For the same molecule, the GI50 [29] was 53 nM, the GI50 [30] was 51 nM and the GI50 [31] was 284 nM. It also gave a GI50 [32] of 73 nM, a GI50 [33] greater than 100000 nM and a GI50 [34] of 64 nM. It also gave a GI50 [35] of 55 nM, a GI50 [36] of 253 nM and a GI50 [37] of 4170 nM. For the same molecule, the GI50 [38] was 154 nM, the GI50 [39] was 61 nM and the GI50 [40] was 74900 nM. It also gave a GI50 [41] of 21 nM, a GI50 [42] of 122 nM and a GI50 [43] of 673 nM. It also gave a GI50 [44] of 22 nM, a GI50 [45] of 38 nM and a GI50 [46] of 271 nM. It also gave a GI50 [47] of 150 nM, a GI50 [48] of 235 nM and a GI50 [49] of 72 nM. The GI50 [50] was 611 nM, the GI50 [51] was 95 nM and the GI50 [52] was 123 nM. It also gave a GI50 [53] of 258 nM, an EC [3] of 0.1 µM and a GI50 [54] of 62 nM.
With `COc1ccc(-c2cnnn2-c2cc(OC)c3c(c2OC)OCO3)cc1` the EC [1] was greater than 4 µM, the EC [2] was 1 µM and the EC [3] was greater than 4 µM.
For `COc1cc(-c2c(C(N)=O)nnn2-c2cc(OC)c(OC)c(OC)c2)cc(OC)c1OC`, the EC [1] was greater than 4 µM, the EC [2] was greater than 4 µM and the growth, % of control at 10 µM [55] was 102%. It also gave an EC [3] greater than 4 µM.
For `CCOC(=O)c1nnn(-c2cccc(Cl)c2)c1-c1ccccc1`, the EC [1] was greater than 4 µM, the EC [2] was greater than 4 µM and the EC [3] was greater than 4 µM.
